According to ChEMBL document CHEMBL1146457, “Tetrahydrofuran lignans from Nectandra megapotamica with trypanocidal activity” (J Nat Prod, 2004):
pIC50: −log10 of the molar value.

Experiments:
[1] = system: Trypanosoma cruzi; experiment: Trypanocidal activity against Trypanosoma cruzi Y trypomastigotes infected in mouse macrophage at 250 ug/ml; format: functional, organism-based
How it was run: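 Positive-control wells had gentian violet at 250 µg/mL against trypomastigotes from mouse macrophage cultures, about 2 × 10^6 parasites/mL, in RPMI 1640 in blood. Incubation was at 4 °C, and percent lysis was measured by MTT colorimetric method, in triplicate.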

[2] = system: Trypanosoma cruzi; experiment: Trypanocidal activity against Trypanosoma cruzi Y trypomastigotes infected in mouse macrophage at 32 uM; format: functional
How it was run: (§1)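 Trypomastigotes were harvested from mouse macrophage cultures, about 2 × 10^6 parasites/mL, in RPMI 1640 in 96-well plates. Compounds were dissolved in DMSO and diluted in blood to final 2.0, 8.0 and 32.0 µM, with 1% DMSO. Plates were incubated at 4 °C, and percent lysis was read by MTT colorimetry, in triplicate. Negative control: infected blood plus DMSO.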

[3] = system: Trypanosoma cruzi; experiment: Trypanocidal activity against Trypanosoma cruzi Y trypomastigotes infected in mouse macrophage at 2 uM; format: functional; how it was run: as §1
[4] = system: Trypanosoma cruzi; experiment: Trypanocidal activity against Trypanosoma cruzi Y trypomastigotes infected in mouse macrophage at 8 uM; format: functional; how it was run: as §1
[5] = system: Trypanosoma cruzi; experiment: Antitrypanosomal activity against Trypanosoma cruzi Y trypomastigotes infected in mouse macrophage; format: functional, organism-based; how it was run: as §1

Row | SMILES | pIC50 [1] | Activity [2] | Activity [3] | Activity [4] | pIC50 [5]
1 | CN(C)c1ccc(C(=C2C=CC(=[N+](C)C)C=C2)c2ccc(N(C)C)cc2)cc1 [GENTIAN VIOLET] | 4.12 | – | – | – | –
2 | COc1cc([C@H]2O[C@@H](c3ccc(O)c(OC)c3)[C@H](C)[C@@H]2C)ccc1O [NECTANDRIN B] | – | 48% | 23% | 25% | 4.33
3 | COc1cc([C@H]2O[C@@H](c3ccc(OC)c(OC)c3)[C@H](C)[C@@H]2C)ccc1O [NECTANDRIN A] | – | 18% | 10.2% | 13.5% | 1.76
4 | COc1cc([C@H]2O[C@@H](c3ccc(OC)c(OC)c3)[C@@H](C)[C@@H]2C)ccc1O [ARISTOLIGNIN] | – | 47.6% | 34.2% | 46.8% | 4.46
5 | COc1ccc([C@H]2O[C@@H](c3ccc(OC)c(OC)c3)[C@H](C)[C@@H]2C)cc1OC [GALGRAVIN] | – | 59.9% | 44% | 56.3% | 5.36
6 | COc1ccc([C@@H]2O[C@H](c3ccc4c(c3)OCO4)[C@@H](C)[C@@H]2C)cc1OC [CALOPIPTIN] | – | 60.3% | 21.4% | 49.2% | 4.90
7 | COc1ccc([C@@H]2O[C@H](c3ccc4c(c3)OCO4)[C@@H](C)[C@H]2C)cc1OC [MACHILIN G] | – | 94% | 54.8% | 53.6% | 5.66
8 | COc1ccc([C@H]2O[C@H](c3ccc(OC)c(OC)c3)[C@@H](C)[C@H]2C)cc1OC [GANSCHISANDRINE] | – | 55.6% | 36.5% | 49.2% | 4.91
